The results in this text go back to PubChem BioAssay.

Test [1] can be described thus: inhibitors of TNFa-induced NFkB p65 translocation, primary screen, imaging, HUVEC, MLSMR starter and 10KST1 sets (AID 438;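 active means inhibition above 20% together with a positive visual image hit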;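 further: compound added about 3h40 before a 20 min TNFalpha stimulation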;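 on inhibition: signal is the nuclear over cytoplasmic p65 intensity ratio per well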). As to conditions: HUVEC TNFa-induced p65 nuclear translocation; cell count: measured here: nuclei count (cytotoxicity indicator), at 2.08 µM; inhibition: at 2 µM, stronger effect = higher value, 0% TNFa-plus-vehicle, 100% no-TNFa wells.
The nature of test [2]: endothelial E-selectin expression blockers – imaging, HUVEC, immunofluorescence, MLSMR starter and 10KST1 sets, primary screen (AID 487).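 On inhibition: signal is fraction of cell area covered by stained E-selectin grains.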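 On nuclei count: 100% = median nuclei count of all wells on the same plate.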 The following applies: HUVEC TNFalpha-induced E-selectin immunofluorescence imaging, at 2 µM; inhibition: stronger effect = higher value; nuclei count: measured here: cell number, toxicity.
Test [3] in a line: Primary imaging screen for DUSP6 inhibitors that restore phospho-Erk in transfected HeLa cells, chemical complementation (AID 609;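 active means compounds giving at least 50% inhibition in the cell-based MKP-3 phosphatase rescue imaging test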;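 on inhibition: phospho-Erk level distribution per well compared with pooled transfected vehicle control wells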). As to conditions: HeLa MKP-3 transfected, phospho-Erk imaging KS statistic, at 10 µM, cells stimulated with TPA for 15 min.
For test [4], the target named is Dual specificity protein phosphatase 6 (Homo sapiens) (UniProt Q16828). The description is as above. As to conditions: HeLa MKP-3 transfected, phospho-Erk imaging KS statistic; at 10 µM; stronger effect = higher value; cells stimulated with TPA for 15 min.
Chain of Dual specificity protein phosphatase 6 (Homo sapiens) (Q16828 whole entry, looked up): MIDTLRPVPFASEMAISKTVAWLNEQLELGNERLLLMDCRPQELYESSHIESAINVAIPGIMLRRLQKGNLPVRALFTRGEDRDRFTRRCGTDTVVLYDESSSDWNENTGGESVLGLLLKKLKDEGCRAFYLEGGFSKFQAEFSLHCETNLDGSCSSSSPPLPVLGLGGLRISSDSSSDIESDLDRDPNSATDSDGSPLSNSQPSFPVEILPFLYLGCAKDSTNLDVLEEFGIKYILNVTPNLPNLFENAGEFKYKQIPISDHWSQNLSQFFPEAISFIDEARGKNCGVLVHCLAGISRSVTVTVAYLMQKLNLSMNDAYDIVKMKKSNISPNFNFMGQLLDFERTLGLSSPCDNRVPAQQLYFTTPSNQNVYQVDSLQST
In test [5] the target is Voltage-gated potassium channel subunit beta-2 (Rattus norvegicus) (UniProt P62483). Kind of test: inhibitors of rat Kvbeta2 reductase activity – biochemical, NADPH fluorescence, primary screen (AID 622;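 active means fluorescence slope higher than the sample average by over 3 SD, cut at about -0.22 in these data, passing the limit was not always enough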;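 further: slope of raw intensity against log time taken from 70 to 1610 s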). As to conditions: recombinant KvBeta, 4-cyanobenzaldehyde reduction, at 10 µM, stronger effect = higher value.
Chain of Voltage-gated potassium channel subunit beta-2 (Rattus norvegicus) (P62483 whole entry, looked up): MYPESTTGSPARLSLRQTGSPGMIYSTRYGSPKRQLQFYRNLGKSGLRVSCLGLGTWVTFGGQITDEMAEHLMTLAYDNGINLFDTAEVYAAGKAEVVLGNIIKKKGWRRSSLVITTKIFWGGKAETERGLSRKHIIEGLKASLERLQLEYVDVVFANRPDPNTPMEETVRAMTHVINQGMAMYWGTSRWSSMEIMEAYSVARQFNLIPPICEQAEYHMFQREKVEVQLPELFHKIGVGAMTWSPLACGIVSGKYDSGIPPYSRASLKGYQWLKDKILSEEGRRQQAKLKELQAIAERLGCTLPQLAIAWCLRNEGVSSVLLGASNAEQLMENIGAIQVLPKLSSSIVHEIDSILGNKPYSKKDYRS
The target is the same in test [6]. Kind of test: enhancers of rat Kvbeta2 NADPH turnover – biochemical, NADPH fluorescence, primary screen (AID 623;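 active means NADPH fluorescence slope more negative than the mean of all samples by about 3 SD, 99.7% confidence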;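 further: fluorescence intensity change per second fitted from 20 to 320 s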). As to conditions: Recombinant KvBeta, NADPH fluorescence decrease slope, 10 min; at 10 µM; stronger effect = lower value.
For test [7], the target named is Alpha-2C adrenergic receptor (Homo sapiens) (UniProt P18825). Kind of test: compounds altering alpha2C-coupled GIRK flux – cell-based, HEK293 alpha2C/GIRK1/2, thallium flux, primary screen (AID 624;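 active means fluorescence slope after compound addition differing from the mean of all screened samples at 99.7% confidence, in either direction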;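 further: slope of fluorescence ratio to pre-addition baseline per second over 15 to 24 s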). The following applies: thallium flux BTC fluorescence, at 10 µM, actives lie on both sides.
Chain of Alpha-2C adrenergic receptor (Homo sapiens) (P18825 whole entry, looked up): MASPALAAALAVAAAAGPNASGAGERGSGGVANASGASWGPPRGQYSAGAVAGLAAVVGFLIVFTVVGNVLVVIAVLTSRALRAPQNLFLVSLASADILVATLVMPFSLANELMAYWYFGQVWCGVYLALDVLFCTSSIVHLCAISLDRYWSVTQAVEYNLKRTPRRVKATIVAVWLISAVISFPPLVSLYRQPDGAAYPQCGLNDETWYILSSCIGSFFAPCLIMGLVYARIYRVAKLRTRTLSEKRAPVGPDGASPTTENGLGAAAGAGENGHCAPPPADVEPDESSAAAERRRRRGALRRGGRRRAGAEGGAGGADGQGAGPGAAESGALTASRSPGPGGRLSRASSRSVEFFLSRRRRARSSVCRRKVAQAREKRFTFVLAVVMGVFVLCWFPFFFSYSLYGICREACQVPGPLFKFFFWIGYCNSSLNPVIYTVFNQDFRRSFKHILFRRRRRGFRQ
Test [8] is described as follows: inhibitors of larval lipid processing in zebrafish, primary screen, whole organism, PED6 fluorescence, gall bladder and intestine (AID 686;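 active means a full or partial loss of lipid-probe fluorescence in the fish gall bladder, intestine or both, judged by eye; inactive means no fluorescence loss, or compound toxic to the fish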;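 further: larvae 5 to 7 days old with five fish per well; signal comes from phospholipase A2 cleavage of quenched PED6 carried via bile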). As to conditions: Zebrafish larvae PED6 lipid processing, fluorescence scoring; screened at 20 µM (by protocol). The essentials: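 Incubation: overnight exposure of larvae to compound plus PED6 / Test system: live zebrafish larvae aged 5-7 days, whole organism / Amount: 5 larvae per well / Read-out basis: visual per-well fluorescence inhibition score / Signal: visual fluorescence microscopy scoring of gall bladder, gut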

The nature of test [9]: loss of swimming-algae plug formation – whole organism, Chlamydomonas reinhardtii, WT vs cilia-less mutant, absorbance, 96-well, primary screen (AID 463189;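 active means inhibition at or above 50% relative to wild type and mutant plate controls; inactive means inhibition below 50%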;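 further: 0% = wild type cc124 cells in DMSO and 100% = ciliumless bld1 mutant cells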). The following applies: Chlamydomonas reinhardtii gravitaxis, OD600 absorbance, 2 days; at 10 µM; stronger effect = higher value.
The mark [10] stands for this setting: measured here: cell density z-score.
Where [11] appears, read: measured here: nuclear c-Myc green intensity z-score.
Where [12] appears, read: measured here: nuclear pErk red intensity z-score, stronger effect = higher value.

Active and inactive are the calls of the source.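 How the source made its calls, unless noted: active means visually confirmed hit in the image check and inhibition above 20%; inconclusive means visually confirmed hit but inhibition not above 20%; inactive means no visual hit in the image check.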

What is called inhibition is the relative decrease from the control value, in per cent. In the case of `N#Cc1c(SCC(N)=O)nsc1SCc1ccc(Cl)cc1`, the cell count in test [1] stood at 633. The inhibition in test [1] is -17.9% (inactive); in test [2], -60.5% (inactive); in [4], 17.7% (inactive); in test [9] it was 26.4% (inactive). Further, the nuclei count in test [2] turned out to be 148%. Besides, the z-score is 0.999 in [3] (setting [10]), -1.2 in [3] (setting [11]) and -0.0749 in test [3] (setting [12]). In [5], the fluorescence slope is -0.406 (inactive). In addition, the NADPH fluorescence slope in test [6] is -1.2e-05 (inactive). The slope in test [7] is 0.00612 (inactive). Also, in test [8], the compound was classed as inactive.
For `CSc1nc2sc3c(c2c(=O)n1C1CCCCC1)CCN(C)C3`, the cell count in [1] turned out to be 563. Further, the inhibition in [1] is 1.3% (inactive); in test [2], -69.6% (inactive); in [4] it was 9.82% (inactive); in test [9] it was -15.6% (inactive). Besides, the nuclei count in test [2] was 107%. Besides, the z-score is 0.231 in [3] (setting [10]), 0.631 in test [3] (setting [11]) and -1.25 in test [3] (setting [12]). Also, in test [5], the fluorescence slope is -0.375 (inactive). Further, in test [6], the NADPH fluorescence slope is -2.1e-06 (inactive). Besides, the slope in test [7] was 0.00516 (inactive). For the same compound, in [8], the result was inactive.
In the case of `CCN(CC)C(=O)CSC1=C(C#N)C(c2cccs2)C=C(C)N1` (stereo unspecified), the cell count in [1] worked out at 685. For the same compound, the inhibition was -20% (inactive) in test [1], -137% (inactive) in test [2], -10.6% (inactive) in test [4] and -1.96% (inactive) in test [9]. In test [2], this compound yielded a nuclei count of 171%. Moreover, the z-score was -0.342 in test [3] (setting [10]), -0.599 in test [3] (setting [11]) and 1.19 in test [3] (setting [12]). The fluorescence slope in test [5] was -0.405 (inactive). Moreover, the NADPH fluorescence slope in test [6] is -4.9e-05 (inactive). Also, the slope in test [7] was 0.00539 (inactive). Moreover, the outcome in [8] was inactive.
With `CC1(C)CC(=O)C2=C(C1)N(Cc1ccco1)C(=O)C2(O)C(F)(F)F` (stereo unspecified), the cell count in [1] amounted to 502. The inhibition was -2.4% (inactive) in test [1], -124% (inactive) in test [2], -12.3% (inactive) in [4] and 20.3% (inactive) in [9]. This compound gave a nuclei count in test [2] of 132%. Besides, the z-score in [3] (setting [10]) was -0.0541; in test [3] (setting [11]) it was -0.87; in test [3] (setting [12]), -0.763. In addition, the fluorescence slope in test [5] is -0.467 (inactive). The NADPH fluorescence slope in [6] is -6.1e-05 (inactive). Besides, the slope in test [7] is 0.00641 (inactive). Further, the result in test [8] was inactive.
For `Cc1ccc(-c2ccccc2NC(=O)C2C3C=CC(C3)C2C(=O)O)o1` (stereo unspecified), the cell count in [1] is 553. The inhibition was -2.2% (inactive) in [1], -4.5% (inactive) in test [2], 14% (inactive) in test [4] and 7.64% (inactive) in [9]. Besides, the nuclei count in [2] stood at 154%. Moreover, the z-score in test [3] (setting [10]) is 0.45; in test [3] (setting [11]), -0.671; in test [3] (setting [12]) it was -0.083. For the same compound, the fluorescence slope in test [5] is -0.352 (inactive). Moreover, in test [6], the NADPH fluorescence slope was 5.5e-06 (inactive). The slope in test [7] is 0.00466 (inactive). Further, the compound was classed as inactive in test [8].
`CSc1nc(Oc2ccc(=O)[nH]n2)nc(N(C)C)n1`: the cell count in test [1] was 619. Moreover, the inhibition is -0.7% (inactive) in [1], -20.1% (inactive) in [2], -2.69% (inactive) in [4] and 9.17% (inactive) in test [9]. The same compound showed a nuclei count in test [2] of 148%. In addition, the z-score was -0.384 in [3] (setting [10]), -0.165 in [3] (setting [11]) and 1.66 in [3] (setting [12]). Besides, in [5], the fluorescence slope is -0.314 (inactive). Also, in test [6], the NADPH fluorescence slope is 2.2e-06 (inactive). For the same compound, the slope in test [7] is 0.00466 (inactive). Further, the result in [8] was inactive.
For `O=c1[nH]nc2n1CCCCC2`, the cell count in [1] was 530. Besides, the inhibition in [1] is -27.5% (inactive); in [2] it was -139% (inactive); in test [4], 7.73% (inactive); in [9], 11.3% (inactive). Further, in test [2], the nuclei count amounted to 180%. Also, the figures for the z-score in test [3] (setting [10]), in test [3] (setting [11]) and in test [3] (setting [12]) were 1.3, -1.27 and -0.317, respectively. In [5], the fluorescence slope is -0.501 (inactive). Also, in test [6], the NADPH fluorescence slope is -0.000113 (inactive). For the same compound, the slope in [7] is 0.00508 (inactive). For the same compound, the compound was called inactive in [8].
